FLuc act counter: firefly luciferase counter-screen for stimulation assays; P08659; 200,000 tested, under 10 active; ATPlite luciferase biochemical, luminescence, 10 min; 0 = ATP-free wells, 1 = DMSO control; activation factor at 10 µM;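 active = luciferase activation factor, scaled between plate controls, of at least 2 with compound at 10 µM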
Target sequence (P08659 whole entry, looked up): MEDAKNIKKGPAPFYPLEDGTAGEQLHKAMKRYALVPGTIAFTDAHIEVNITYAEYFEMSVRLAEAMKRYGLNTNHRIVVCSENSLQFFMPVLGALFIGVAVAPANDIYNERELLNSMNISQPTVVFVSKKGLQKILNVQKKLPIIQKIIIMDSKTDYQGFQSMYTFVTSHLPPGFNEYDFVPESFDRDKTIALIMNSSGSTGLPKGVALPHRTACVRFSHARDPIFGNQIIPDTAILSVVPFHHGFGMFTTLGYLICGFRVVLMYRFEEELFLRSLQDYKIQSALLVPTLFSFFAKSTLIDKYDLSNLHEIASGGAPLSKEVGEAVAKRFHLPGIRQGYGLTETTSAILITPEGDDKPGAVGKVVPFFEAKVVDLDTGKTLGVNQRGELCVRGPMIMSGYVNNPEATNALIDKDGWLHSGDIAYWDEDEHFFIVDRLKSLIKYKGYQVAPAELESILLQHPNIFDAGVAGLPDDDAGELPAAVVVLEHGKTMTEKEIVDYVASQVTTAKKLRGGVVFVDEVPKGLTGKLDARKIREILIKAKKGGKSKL
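assay system = Luciferase/luciferin detection reagent, cell-free biochemical luciferase assay | also added = ATP substrate | times = 10 min post-reagent at room temperature | measured by = luminescence from luciferase reaction | measure = luciferase activation, seen as luminescence increase over controls | benchmarks = low control with PBS replacing ATP, high control enzyme plus ATP without compound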
FLuc inhib CS: counter-screen for luciferase assay inhibitors: firefly luciferase inhibition; P08659; ATPLite firefly luciferase biochemical luminescence, 10 min; inhibition, % at 10 µM; 1.5% of 200,000 active; AID 1006;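 active = inhibition above about 50% when tested at 10 µM, limit read from the data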
HSP90 inh: blocks HSP90-mediated luciferase refolding in reticulocyte lysate. 0.91% of 290,000 active. Rabbit reticulocyte lysate, luciferase refolding luminescence, 3 h. inhibition, % at 5.6 µM. AID 1789;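 active = inhibition above the screen-wide mean plus 3 SD, computed separately per campaign, cut at about 16% in these data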;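 note: inhibitors lower the luminescence because luciferase stays unfolded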
TRAIL sens C8: sensitizes caspase-8 expressing cells to TRAIL; NB7+C8 cells + TRAIL, ATPlite viability luminescence; inhibition (viability loss, TRAIL sensitization), % at 10 µM; 1% of 360,000 active;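 active = compounds causing at least 50% loss of cell viability in the single-dose screen, relative to plate controls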
PPC-1+TRAIL kill: kills PPC-1 cancer cells in the presence of TRAIL | cell killing (% activity), % at 4 µM or 5 µM | PPC-1 cells + TRAIL, ATPLite viability luminescence | 0.41% of 220,000 active;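 active = cell killing above 50% in the first pass at 4 µM, then a duplicate retest at 5 µM averaging 50% or more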
PPC-1 tox: kills PPC-1 cells; shares compounds with PPC-1+TRAIL kill; 50% of 1,200 active; cytotoxicity, % at 5 µM; AID 1447; PPC-1 viability, ATPlite luminescence, overnight;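 active = reconfirmed compounds whose average cytotoxicity reaches 50% or more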
A number is an active result; . = inactive; / = no result given. Sampled rows, rich in hits. Any-hit rate of the full collection: about 2%.

SMILES | FLuc act counter | FLuc inhib CS | HSP90 inh | TRAIL sens C8 | PPC-1+TRAIL kill | PPC-1 tox
O=C(Nc1ccc2c(c1)OCCO2)c1cncc(Br)c1 | . | 65.0 | . | . | . | .
COc1ccc(C(=O)/C(=C/N(C)C)S(=O)(=O)c2ccccc2)cc1 | . | . | . | . | . | .
Cc1ccc(NC(=O)CNC(=O)c2ccc3c(c2)OCO3)nc1 | / | / | . | . | / | /
CCn1nnc(NC(=O)c2ccc(C(C)(C)C)cc2)n1 | . | 82 | . | 78 | 57 | .
CN(C)CCNC(=O)Cn1nc(C(F)F)cc1C1CC1 | . | . | . | . | . | .
Nc1ccc(C(=O)NN2C(=O)[C@H](Cl)C2c2ccc(Cl)cc2)cc1 (stereo partly specified) | / | / | / | 95 | / | /
CC(C)N(C(=O)[C@H]1CC(CC(=O)NCCC2=CCCCC2)C(=O)N2CCc3c([nH]c4ccccc34)[C@]12C)C(C)C (stereo partly specified) | / | / | / | . | / | /
Cc1ccc2nc(-c3ccccn3)oc2c1 | . | 84.2 | . | 67.1 | 64.8 | 65.1
Cc1sc2nc(C(C)(C)C)oc(=O)c2c1C | . | . | . | . | . | .
COc1cccc(COC(=O)Nc2ccccc2)c1OC | / | / | / | . | / | /
CSc1ccccc1NC(=O)CN(C)CC(=O)Nc1ccccc1C(F)(F)F | . | . | . | . | . | /
COc1cc(/C=C/C(=O)c2c(O)cc(C)oc2=O)cc(OC)c1O | . | . | . | . | . | /
O=C(Nc1nc(-c2ccccn2)cs1)C12CC3CC(CC(O)(C3)C1)C2 | . | 82.6 | . | 59.6 | . | .
CCSc1ccc(-c2ccc(C)cc2)nn1 | . | 87.7 | . | 57.0 | 50.4 | 51.0
CCOC(=O)c1cnc2c(-c3ccccc3)cnn2c1N | . | 74.7 | . | 66.0 | 52.5 | 55.1
COc1ccc(/C=C/C(=O)c2c(O)cc(C)oc2=O)c(OC)c1 | . | 95.1 | . | 88.9 | 86.8 | 86.2
CN(C)c1ccc(C(=O)/C=C/c2ccc(Br)cc2)cc1 | . | . | . | . | . | /
CC(C)(C)OC(=O)C[C@H]1C/C=C\C[C@H](CC(=O)N(CCO)Cc2ccccc2)C(=O)N[C@@H](Cc2ccccc2)COC1=O | / | / | / | . | / | /
CCN(CC)CCCNC1=C(Cl)C(=O)c2ccccc2C1=O | . | . | . | 93.6 | . | .
Fc1ccc(-c2cnn3c(-c4cccs4)ccnc23)cc1 | . | 83.4 | . | 67.7 | 59.4 | 52.8
Brc1ccc(C2Nc3cccc4cccc(c34)N2)cc1 | / | / | / | . | / | /
OC(c1ccc(CN2CCCCC2)cc1)c1ncc(-c2ccccc2)[nH]1 (stereo unspecified) | / | / | / | . | / | /
Cc1ccc(S(=O)(=O)NC2CCCC(C(=O)O)C2)cc1 (stereo unspecified) | . | . | . | . | . | .
COCC(C)n1c(C)cc(C(=O)COC(=O)C2=NN(c3ccccc3)C(=O)CC2)c1C (stereo unspecified) | . | . | . | . | . | /
CC(=O)Nc1ccc(NC(=O)Cn2cnc3c(cnn3C(C)(C)C)c2=O)cc1 | . | . | . | / | . | /
SMILES | FLuc act counter | FLuc inhib CS | HSP90 inh | TRAIL sens C8 | PPC-1+TRAIL kill | PPC-1 tox
COc1cc(/C=N/O)ccc1Oc1cnccn1 | / | / | . | . | / | /
CC1CCCN(c2ncnc3c2cnn3-c2ccc(Cl)cc2)C1 (stereo unspecified) | / | / | / | 86.8 | 78.5 | 79.2
COc1cc(CN2C[C@@H](CO)O[C@@H](n3cnc4c(NC5CCCC5)ncnc43)C2)cc(OC)c1OC | / | / | / | . | / | /
COc1cc(C(=O)NCc2ccc(S(N)(=O)=O)cc2)ccc1OCC(=O)N1CCOCC1 | / | / | / | . | / | /
CC1(C)CC(=O)C=C(NNC(=O)c2ccccc2O)C1 | . | 91 | . | 71 | 79 | 75
COc1ccc(Cl)cc1C(=O)NNC(=O)c1ccc(F)c(S(=O)(=O)N2CCOCC2)c1 | / | / | / | . | / | /
CCC(=O)Nc1cccc(-c2cn3ccsc3n2)c1 | . | . | . | . | . | .
NC(=O)c1ccccc1NS(=O)(=O)c1cccs1 | . | . | . | . | . | /
Cc1cc(NC(=O)c2ccc(S(=O)(=O)N3CCOCC3)cc2)nc2c1c(=O)oc1ccccc12 | . | . | . | / | . | /
CC(=O)/C=C1\OCc2ccccc21 | / | / | / | . | / | /
CCOC(=O)c1cc(NC(=O)Nc2cc(C)ccn2)c(C)nc1C | . | . | . | . | . | /
CCOC(=O)C[n+]1c(C)sc2ccc(OC)cc21 | . | . | . | . | . | .
CCOC(=O)c1sc(-c2ccc(OC)cc2)cc1N | . | . | . | . | . | .
c1ccc(COc2ccc(OCCn3cncn3)cc2)cc1 | . | . | . | . | . | .
COc1cccc(CN2CCNC(=O)C2CC(=O)NCc2cn3ccc(C)cc3n2)c1OC (stereo unspecified) | / | / | . | . | . | /
CCCc1ccc(-c2cc(C(=O)Nc3ccc([N+](=O)[O-])cn3)c3ccccc3n2)cc1 | . | 58 | . | 51 | . | /
Cc1ccccc1CCN(C(=O)c1csnn1)C(C(=O)NC1CCCC1)c1ccco1 (stereo unspecified) | / | / | . | . | / | /
Cc1ccc2nc(-c3ccc(NC(=O)COC(=O)c4cncc(Br)c4)cc3)sc2c1 | . | . | . | 70.3 | 50.2 | .
COc1ccc(CNC(=O)c2c(C)oc3c2C(=O)c2ccccc2C3=O)cc1 | . | . | . | 93.9 | 58.7 | 56.8
Cc1sc(=NC(=O)c2ccco2)n(C)c1-c1ccccc1 | . | 91.2 | . | 78.1 | 75.5 | 73.8
Cc1ccc(SCC(=O)OCC(=O)NCCC2=CCCCC2)cc1 | / | / | / | . | / | /
Cc1ccc(C(=O)Nc2ccc(-c3csc(C)n3)cc2)cc1 | . | . | . | . | . | /
O=C(/C=C1\OCc2ccccc21)c1ccccc1 | / | / | / | . | / | /
Cc1cccc(NC(=O)c2ccc3c(c2)CCN3S(C)(=O)=O)c1 | / | / | . | . | / | /
O=S(=O)(NCCCCCNS(=O)(=O)c1ccc(F)cc1)c1ccc(F)cc1 | . | . | . | . | . | .
SMILES | FLuc act counter | FLuc inhib CS | HSP90 inh | TRAIL sens C8 | PPC-1+TRAIL kill | PPC-1 tox
CC1=NN(c2ccccc2)C(=O)C1=Cc1ccccc1 | / | / | / | . | / | /
CCOC(=O)N(C)S(=O)(=O)c1ccccc1[N+](=O)[O-] | . | . | . | . | . | /
Cc1ccc(C(O)c2ncc(-c3ccccc3F)[nH]2)c(C)c1 (stereo unspecified) | / | / | / | . | / | /
O=C(CCS(=O)(=O)c1ccccc1)Nc1ccc(-c2nc3ccccc3s2)cc1 | . | . | . | 64.8 | 54.1 | .
Cc1ccc(C(=O)/C=C/Nc2cccc(O)c2)cc1 | . | 95.7 | . | 83.0 | 87.7 | 87.7
COc1ccc(-c2[nH][nH]c(=O)c2NC(=O)c2ccc(C)cc2)cc1 | / | / | / | . | / | /
COc1ccc(CN(CC2CCCO2)C(=O)c2cc3sccc3n2C)c(OC)c1 (stereo unspecified) | . | . | . | . | . | /
N=c1n(CCN2CCCC2)c2ccccc2n1CC(O)c1ccc(Cl)c(Cl)c1 (stereo unspecified) | . | . | . | . | . | .

From PubChem
